Compounds with a hit are over-represented: about 2.7% of the library has one in this group of screens.
S100A4 MyoIIA = blocks human S100A4 binding to myosin IIA peptide; P26447; S100A4/TAMRA-MyoIIA peptide fluorescence polarization; inhibition, % at 10.7 µM; actives 0.14% (n = 360,000); AID 652163;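 active = mean inhibition of at least 70% across replicates, with every replicate also reaching that level; inconclusive = mean inhibition reaches 70% but some replicates fall short; inactive = mean inhibition below 70%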
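Material: S100A4 monomer protein / Buffer or medium: 50 mM HEPES pH 7.2, 10 mM CaCl2, 100 mM KCl / Times: 5 min incubation before reading / Benchmarks: neutral control DMSO, positive control TFP / Reagent: labelled myosin peptide probe, 5 nM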
AF4-AF9 inh = blocks AF4 peptide binding to human AF9 | P42568 | AlphaScreen, biotin-AF4 peptide binding to FLAG-AF9 | inhibition, % at 10 µM | actives 0.47% (n = 350,000) | AID 651704;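 active = every replicate reaching a set inhibition limit, whatever the replicate mean, cut at about 25% in these data; inconclusive = mean inhibition reaches that limit but some replicates miss it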;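 note: 0% = plate neutral control median and 100% = total signal loss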
Target sequence (P42568 whole entry, looked up): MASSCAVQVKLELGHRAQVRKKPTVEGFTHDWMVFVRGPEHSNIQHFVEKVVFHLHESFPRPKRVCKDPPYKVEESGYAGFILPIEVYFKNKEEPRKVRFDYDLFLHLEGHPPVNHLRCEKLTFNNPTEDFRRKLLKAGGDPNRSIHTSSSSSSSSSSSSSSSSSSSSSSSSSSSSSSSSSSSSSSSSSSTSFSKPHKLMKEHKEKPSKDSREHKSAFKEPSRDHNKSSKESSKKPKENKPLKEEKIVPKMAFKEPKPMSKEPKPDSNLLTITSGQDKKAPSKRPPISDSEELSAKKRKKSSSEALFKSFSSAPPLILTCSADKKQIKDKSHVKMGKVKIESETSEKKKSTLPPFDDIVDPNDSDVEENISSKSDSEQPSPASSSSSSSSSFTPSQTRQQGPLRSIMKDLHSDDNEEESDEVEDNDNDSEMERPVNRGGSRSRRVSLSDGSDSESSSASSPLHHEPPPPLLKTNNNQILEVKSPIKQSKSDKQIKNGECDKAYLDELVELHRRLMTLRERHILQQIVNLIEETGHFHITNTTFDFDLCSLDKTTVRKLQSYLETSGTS
CaV13 ICDI inh = Primary screen for inhibitors of IQ motif and Ca2+-dependent inactivation inhibitor domain binding in CACNA1D, Förster resonance energy transfer in living cells, …; HEK cells, CFP/YFP FRET ICDI-IQ, plate reader, 10 min; percent FRET-ratio fall versus neutral wells; inhibition, % at 12.3 µM; AID 743397; actives 0.098% (n = 340,000);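 active = mean replicate inhibition of at least 30% and at least 1% of replicates passing that level; inconclusive = only one of the two criteria is met; inactive = neither criterion is met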;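 note: 0% = median of the neutral control wells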
SIRT5 block = sirtuin-5 (human) deacylase inhibition. actives 1.1% (n = 330,000). Purified SirT5, succinyl-peptide AMC, trypsin-coupled fluorescence. inhibition, % at 15 µM. AID 652115. Q9NXA8; in the data active = inhibition above about 15%; inconclusive = no clear call, values can overlap the other calls
DENV2 CPE = protects cells from dengue virus 2 cytopathic effect | DENV2-infected cells, cytopathic effect rescue, plate reader | CPE inhibition, % at 9.99 µM | actives 1.7% (n = 350,000); in the data active = CPE inhibition above about 20%, passing the limit was not always enough; inconclusive = no clear call, values can overlap the other calls; tested in BHK-21 cells;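 note: 0% = median of neutral control wells and 100% = median of positive control wells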
* marks the source's active call; other numbers are inactive results; ? = inconclusive; nt = not tested or not shown; ! = a repeat was not active.

SMILES	S100A4 MyoIIA	AF4-AF9 inh	CaV13 ICDI inh	SIRT5 block	DENV2 CPE
C[C@@H]1CN([C@@H](C)CO)C(=O)c2cc(NS(=O)(=O)c3ccc(Cl)cc3)ccc2O[C@@H](C)CCCCO[C@H]1CN(C)Cc1ccc2c(c1)OCO2	7	6	nt	5	-5
CCCN1[C@H](C(=O)OC)[C@@H](CO)[C@@H]2Cn3c(ccc(-c4cccc(OC)c4)c3=O)[C@@H]21	7	1	nt	nt	-3
O=[N+]([O-])c1cc2cccnc2c2ncccc12	1	-1	-20	-1	-2
COc1ccc2c3c(n(C)c2c1)[C@H](CO)N(Cc1ccc(Cl)cc1)CC31CCN(CC2CC2)CC1	-3	30*	nt	4	7
C[C@H]1CN([C@@H](C)CO)C(=O)c2cccc(NC(=O)c3ccc(-c4nccs4)cc3)c2O[C@H]1CN(C)CC1CC1	-6	1	nt	2	-3
Nc1nc2c(ncn2[C@@H]2O[C@H](C(=O)NCC(c3ccccc3)c3ccccc3)[C@@H](O)[C@H]2O)c(=O)[nH]1	-1	nt	-8	1	-6
CCCC(=O)N1CC2(CCN(C(=O)C3CCC3)CC2)c2c(n(C)c3cc(OC)ccc23)[C@@H]1CO	nt	1	nt	nt	22*
CC(C)CC#Cc1ccc2c(c1)O[C@@H](CN(C)C(=O)C1CCCCC1)[C@H](C)CN([C@H](C)CO)S2(=O)=O	9	4	nt	19*	-4
COc1ccc(NC(=O)N(C)C[C@@H]2Oc3cc(-c4ccc(C)cc4)ccc3S(=O)(=O)N([C@H](C)CO)C[C@H]2C)cc1	-9	4	nt	10	-2
Cc1ccc2c(c1)-c1c(cnn1CC(=O)O)CO2	nt	nt	-2	nt	nt
C[C@@H]1CN([C@@H](C)CO)C(=O)c2cc(NS(=O)(=O)c3cccs3)ccc2O[C@@H]1CN(C)CC1CCCCC1	26	-4	nt	0	8
C[C@@H]1CCCCO[C@H](CN(C)Cc2ccncc2)[C@@H](C)CN([C@@H](C)CO)C(=O)c2cc(NC(=O)Nc3ccc4c(c3)OCO4)ccc2O1	5	14	nt	-3	28*
CC(=O)N(C)C[C@@H]1Oc2cc(C#CC3(O)CCCC3)ccc2S(=O)(=O)N([C@@H](C)CO)C[C@@H]1C	-21	-3	nt	5	3
C[C@@H]1CN([C@@H](C)CO)C(=O)c2cc(NC(=O)Nc3ccc(F)cc3)ccc2O[C@@H](C)CCCCO[C@H]1CN(C)Cc1ccc(C(=O)O)cc1	-3	-2	nt	0	?
COc1ccccc1N1CCN(Cc2cc(Br)c(O)c3ncccc23)CC1	4	27*	-7	12	1
C[C@H](CO)N1C[C@H](C)[C@@H](CN(C)Cc2ccc3c(c2)OCO3)Oc2ccc(NS(=O)(=O)c3ccccc3)cc2CC1=O	-4	12	nt	1	-9
CCCCOc1ccc(C(=O)NC2CCCCN(C)C2=O)cc1 (configuration not stated)	-6	nt	-2	nt	4
Cc1cc(NC(=O)C2CC(=O)N(c3ccccc3C)C2)no1 (configuration not stated)	-16	0	-3	-6	2
CO[C@@H]1CN(C)C(=O)c2ccc(NC(=O)c3ccccc3)cc2OC[C@H](C)N(C(=O)CN(C)C)C[C@@H]1C	36	-5	nt	10	34*
O=C(c1cccnc1)N1CC(=O)N2[C@H](CO)[C@H](c3ccc(/C=C/c4ccccc4)cc3)[C@@H]2C1	-13	2	nt	9	?
Nc1c(/C=C2/C=CC(=O)C(O)=C2)c(=O)nc2sc(CC(=O)N3CCOCC3)nn12	-3	-9	-8	34*	31*
C/C=C/c1ccc([C@@H]2[C@H](CO)N(C(=O)c3cnccn3)C23CN(C(=O)C2CC2)C3)cc1	-25	1	nt	-3	24*
COc1ccc(S(=O)(=O)Nc2ccc3c(c2)C(=O)N([C@@H](C)CO)C[C@@H](C)[C@H](CN(C)Cc2ccc(C(F)(F)F)cc2)OCCCC[C@H](C)O3)cc1	30	2	nt	7	-2
CCNC(=O)C1CCCN(C(=O)c2ccc(OC)c(OC)c2)CC1 (configuration not stated)	3	-2	-5	17*	7
CN1CCN(CC(=O)Nc2nc3ccccc3s2)CC1	0	-1	-3	21*	7
SMILES	S100A4 MyoIIA	AF4-AF9 inh	CaV13 ICDI inh	SIRT5 block	DENV2 CPE
COc1ccc(S(=O)(=O)Nc2ccc3c(c2)C(=O)N([C@H](C)CO)C[C@H](C)[C@@H](CN(C)Cc2ccc(C(=O)O)cc2)OCCCC[C@@H](C)O3)cc1	0	-2	nt	4	33*
C[C@H](CO)N1C[C@H](C)[C@@H](CN(C)C(=O)Cc2ccccc2)OCc2ccccc2-c2c(n(C)c3ccccc23)C1=O	-4	1	nt	18*	?
C[C@H]1CN([C@@H](C)CO)C(=O)c2cccc(NC(=O)Nc3ccc(C(F)(F)F)cc3)c2O[C@H]1CN(C)Cc1ccc(Cl)c(Cl)c1	-25	0	nt	9	2
CNC[C@@H]1OCCCC[C@@H](C)Oc2ccc(NC(=O)c3ccccc3)cc2C(=O)N([C@H](C)CO)C[C@H]1C	-17	0	nt	8	-3
C[C@H](CO)N1C[C@H](C)[C@H](CN(C)C(=O)Nc2cccc3ccccc23)OCCCC[C@H](C)Oc2ccc(NS(=O)(=O)c3cn(C)cn3)cc2C1=O	nt	nt	nt	nt	103*
CN(Cc1nccn1C)C(=O)CC1C(=O)NCCN1Cc1ccccc1C(F)(F)F (configuration not stated)	-2	-1	-7	17*	12
Cc1ccc(NC(=O)C2CCCN(S(=O)(=O)c3cccnc3)C2)cc1C (configuration not stated)	-6	0	-3	18*	4
Cc1ccc(S(=O)(=O)N(C)C[C@H]2Oc3cc(C#Cc4ccncc4)ccc3S(=O)(=O)N([C@H](C)CO)C[C@@H]2C)cc1	-19	0	nt	18*	?
Cc1cc(C)c(NC(=O)Cn2nnc(C(=O)NCc3cccs3)c2N)c(C)c1	nt	nt	-4	nt	nt
CC(C)NC(=O)Nc1ccc2c(c1)CC(=O)N([C@@H](C)CO)C[C@@H](C)[C@@H](CN(C)C(=O)NC1CCCCC1)O2	-1	1	nt	18*	6
O=C(NCc1ccc(Cl)cc1)c1ccc2c(=O)n(CC3CCCO3)c(=S)[nH]c2c1 (configuration not stated)	-3	1	-3	16*	-3
CC(C)C[C@H](NC(=O)c1nc[nH]c1C(=O)N1CCC(C)CC1)C(=O)OC(C)(C)C	4	1	-11	nt	82*
COc1cccc(-c2cc(C(=O)NCC3CCCO3)c3cc(Br)cc(C)c3n2)c1 (configuration not stated)	4	0	-10	17*	3
O=C(c1ccc2nccnc2c1)N1CCN(c2ccccc2)CC1	-1	-16	-6	-2	35*
CCCC(=O)Nc1ccc2c(c1)C(=O)N(C)C[C@H](OC)[C@H](C)CN(CCc1ccccc1)[C@@H](C)CO2	-17	1	nt	1	-2
O=C(Nc1cc(F)ccc1F)N1CC(=O)N2[C@@H](CO)[C@@H](c3ccc(-c4cccnc4)cc3)[C@@H]2C1	-13	-4	nt	-2	23*
